This note sets out measurements from ChEMBL document CHEMBL1141106, “Synthesis, binding affinity at glutamic acid receptors, neuroprotective effects, and molecular modeling investigation of novel dihydroisoxazole amino acids” (J Med Chem, 2005).

Assay [1] addresses T1, Metabotropic glutamate receptor 1 (Rattus norvegicus, UniProt P23385). Description: Binding affinity for mGluR1 receptor expressed in CHO cells. In kind it is cell-based.
In assay [2] the target is T2, Metabotropic glutamate receptor 2 (Rattus norvegicus, UniProt P31421). The assay can be described thus: Binding affinity for mGluR2 receptor expressed in CHO cells. Type of assay: cell-based.
T2 sequence (P31421 whole entry): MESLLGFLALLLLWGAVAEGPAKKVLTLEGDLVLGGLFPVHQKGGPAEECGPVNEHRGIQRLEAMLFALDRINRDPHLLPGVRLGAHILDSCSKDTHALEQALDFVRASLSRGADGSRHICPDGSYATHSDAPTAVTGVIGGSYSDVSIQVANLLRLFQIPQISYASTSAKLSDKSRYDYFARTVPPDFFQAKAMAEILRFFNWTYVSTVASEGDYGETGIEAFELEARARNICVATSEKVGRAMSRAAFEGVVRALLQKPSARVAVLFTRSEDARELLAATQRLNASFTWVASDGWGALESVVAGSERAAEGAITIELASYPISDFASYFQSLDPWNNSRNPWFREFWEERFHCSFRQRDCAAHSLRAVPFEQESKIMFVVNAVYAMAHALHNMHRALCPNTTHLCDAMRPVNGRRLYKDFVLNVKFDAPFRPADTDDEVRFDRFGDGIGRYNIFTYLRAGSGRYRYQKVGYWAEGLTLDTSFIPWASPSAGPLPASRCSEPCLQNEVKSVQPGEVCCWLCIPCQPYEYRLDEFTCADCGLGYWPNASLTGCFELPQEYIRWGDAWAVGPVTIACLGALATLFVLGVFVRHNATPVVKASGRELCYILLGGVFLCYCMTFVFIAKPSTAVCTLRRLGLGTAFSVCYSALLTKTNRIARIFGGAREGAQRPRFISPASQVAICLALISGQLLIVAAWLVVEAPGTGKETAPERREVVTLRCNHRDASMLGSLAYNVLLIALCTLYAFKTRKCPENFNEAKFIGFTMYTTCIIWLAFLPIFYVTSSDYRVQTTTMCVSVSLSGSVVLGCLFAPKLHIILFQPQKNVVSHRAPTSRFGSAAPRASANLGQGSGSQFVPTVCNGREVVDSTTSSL
Assay [3] has as its target T3, Metabotropic glutamate receptor 4 (Rattus norvegicus, UniProt P31423). The assay can be described thus: Binding affinity for mGluR4 receptor expressed in CHO cells. Type of assay: cell-based.
Assay [4] concerns the target Glutamate receptor ionotropic, AMPA (Rattus norvegicus, UniProt P19490+P19491+P19492+P19493). Description: In vitro inhibitory concentration against AMPA receptor using [3H]AMPA. In kind it is protein-complex assay. In a few lines:
(§1)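 Displacement binding to rat cortical membranes. Radioligands: NMDA site 2 nM [3H]CGP 39653; AMPA site 5 nM [3H]AMPA; KA site 5 nM [3H]KA without CaCl2. Bound radioactivity was counted by scintillation. IC50 came from nonlinear regression with a Hill-coefficient inhibition equation on percent of total specific binding. Mean ± SEM of at least three independent experiments.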

Assay [5] is described as follows: Inhibition of 10 uM NMDA induced electrophysiological response in rat cortical wedge preparation.
The target of assay [6] is Glutamate receptor ionotropic, kainate. Description: In vitro inhibitory concentration against KA receptor using [3H]KA. In kind it is protein-complex assay, Rattus norvegicus. In a few lines: as §1
The target in assay [7] is T1, Metabotropic glutamate receptor 1. The assay can be described thus: Effective concentration against mGluR1 receptor expressed in CHO cells. Type of assay: cell-based. In short, it runs like this: (§2)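 CHO cell lines stably expressing rat mGluR1a, mGluR2 or mGluR4a. Functional second-messenger read-out: intracellular calcium for mGluR1, cyclic AMP levels for mGluR2 and mGluR4. Values are mean ± SEM of at least three independent experiments.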

Assay [8] has as its target T2, Metabotropic glutamate receptor 2. Description: Effective concentration against mGluR2 receptor expressed in CHO cells. Type of assay: cell-based. In short, it runs like this:
as §2

Assay [9] concerns the target T3, Metabotropic glutamate receptor 4. Description: Effective concentration against mGluR4 receptor expressed in CHO cells. In kind it is cell-based. In short, it runs like this:
as §2

The target in a further assay is Glutamate NMDA receptor. The assay can be described thus: In vitro binding affinity for NMDA receptor using [3H]-CGP- 39653. Type of assay: protein-complex assay, Rattus norvegicus. In a few lines: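 Displacement binding to rat cortical membranes. Bound radioactivity was counted by scintillation. IC50 came from nonlinear regression with a Hill-coefficient inhibition equation on percent of total specific binding. Mean ± SEM of at least three independent experiments.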

In assay [10] the target is T2, Metabotropic glutamate receptor 2. Description: Effective concentration against mGluR2 receptor expressed in CHO cells; weak. Type of assay: cell-based. In short, it runs like this: as §2
In assay [11] the target is Metabotropic glutamate receptor 4 (Rattus norvegicus) (UniProt P31423). Description: Binding affinity for mGluR4 receptor expressed in CHO cells; weak.
Chain of Metabotropic glutamate receptor 4 (Rattus norvegicus) (P31423 whole entry, looked up): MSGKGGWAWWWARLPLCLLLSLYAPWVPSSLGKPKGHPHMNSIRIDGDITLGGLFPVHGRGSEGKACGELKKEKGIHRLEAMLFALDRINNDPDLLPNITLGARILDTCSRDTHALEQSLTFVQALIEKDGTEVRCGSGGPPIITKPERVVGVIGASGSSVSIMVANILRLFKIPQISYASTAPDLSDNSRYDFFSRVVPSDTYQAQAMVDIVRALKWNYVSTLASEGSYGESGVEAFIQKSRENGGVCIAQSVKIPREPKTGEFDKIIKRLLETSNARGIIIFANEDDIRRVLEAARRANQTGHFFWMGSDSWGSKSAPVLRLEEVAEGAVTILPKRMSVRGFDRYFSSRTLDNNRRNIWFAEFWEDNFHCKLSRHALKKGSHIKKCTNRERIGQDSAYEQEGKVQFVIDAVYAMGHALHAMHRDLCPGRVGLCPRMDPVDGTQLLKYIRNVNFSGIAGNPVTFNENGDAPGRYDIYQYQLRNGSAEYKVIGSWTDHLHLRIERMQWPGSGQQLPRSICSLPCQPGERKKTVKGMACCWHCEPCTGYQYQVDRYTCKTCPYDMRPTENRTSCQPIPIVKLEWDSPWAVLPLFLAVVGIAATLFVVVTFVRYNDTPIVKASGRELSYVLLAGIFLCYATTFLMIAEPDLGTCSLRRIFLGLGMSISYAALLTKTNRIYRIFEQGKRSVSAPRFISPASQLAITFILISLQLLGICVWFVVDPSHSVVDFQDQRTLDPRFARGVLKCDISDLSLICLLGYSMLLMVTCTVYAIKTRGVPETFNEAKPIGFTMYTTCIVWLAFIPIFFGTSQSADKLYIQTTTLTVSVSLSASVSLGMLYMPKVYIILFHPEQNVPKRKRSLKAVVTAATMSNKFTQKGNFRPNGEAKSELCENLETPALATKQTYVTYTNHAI

Each structure is given as a SMILES string. Where only a bound is given, the exact number is not on record here.

T3 sequence (P31423 whole entry): as the sequence (P31423 whole entry, looked up) above
T1 sequence (P23385 whole entry): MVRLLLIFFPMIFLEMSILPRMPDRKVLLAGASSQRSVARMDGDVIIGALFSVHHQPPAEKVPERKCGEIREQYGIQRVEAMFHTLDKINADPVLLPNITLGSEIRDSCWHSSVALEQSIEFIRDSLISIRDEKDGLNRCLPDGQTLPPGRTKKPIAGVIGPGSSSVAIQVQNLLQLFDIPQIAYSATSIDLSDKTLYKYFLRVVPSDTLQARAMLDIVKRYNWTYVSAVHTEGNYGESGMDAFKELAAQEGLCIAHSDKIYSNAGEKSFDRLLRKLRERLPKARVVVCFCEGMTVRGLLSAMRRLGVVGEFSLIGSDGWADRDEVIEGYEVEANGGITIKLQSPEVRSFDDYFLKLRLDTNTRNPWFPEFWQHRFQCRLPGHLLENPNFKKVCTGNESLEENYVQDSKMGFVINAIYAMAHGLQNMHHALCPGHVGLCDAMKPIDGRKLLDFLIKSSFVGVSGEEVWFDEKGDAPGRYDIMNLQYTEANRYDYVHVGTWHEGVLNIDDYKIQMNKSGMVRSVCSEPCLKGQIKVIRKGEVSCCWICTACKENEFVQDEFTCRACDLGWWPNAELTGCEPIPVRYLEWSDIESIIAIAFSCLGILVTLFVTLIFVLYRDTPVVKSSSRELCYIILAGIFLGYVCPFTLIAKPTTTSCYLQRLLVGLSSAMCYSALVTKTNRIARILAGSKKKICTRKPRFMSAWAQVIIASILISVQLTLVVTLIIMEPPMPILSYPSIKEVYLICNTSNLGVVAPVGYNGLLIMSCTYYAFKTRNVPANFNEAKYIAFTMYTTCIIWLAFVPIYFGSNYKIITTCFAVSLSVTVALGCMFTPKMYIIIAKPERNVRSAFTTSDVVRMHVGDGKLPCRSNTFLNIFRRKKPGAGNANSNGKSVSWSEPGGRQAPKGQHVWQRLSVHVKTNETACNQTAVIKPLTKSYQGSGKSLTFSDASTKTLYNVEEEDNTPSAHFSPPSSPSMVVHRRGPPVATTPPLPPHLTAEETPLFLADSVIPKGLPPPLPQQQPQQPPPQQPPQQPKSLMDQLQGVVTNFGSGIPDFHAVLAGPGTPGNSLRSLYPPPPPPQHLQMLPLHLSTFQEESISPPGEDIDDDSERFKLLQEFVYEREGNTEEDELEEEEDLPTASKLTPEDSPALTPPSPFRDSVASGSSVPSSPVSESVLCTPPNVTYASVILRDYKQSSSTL

As to `NC(CC1CC(C(=O)O)=NO1)C(=O)O` (racemic; form 1), the inhibition constant Ki (as a rule, the dissociation constant of the complex between target and ligand, obtained from inhibition or displacement) was above 1000 µM in assay [1], above 1000 µM in assay [2], above 1000 µM in [3] and 0.21 µM on Glutamate NMDA receptor. The half-maximal inhibitory concentration (IC50) (commonly the concentration that gives 50% inhibition) in [4] was above 100 µM; in assay [5], 14.2 µM; in [6], above 100 µM. Moreover, the EC50 in assay [7], in assay [8] and in assay [9] was above 1000 µM throughout.
Consider `NC1(C(=O)O)CC2ON=C(C(=O)O)C2C1` (racemic; form 2), for which the Ki is 27 µM in [1], above 1000 µM in [3] (cho) and above 100 µM at Glutamate NMDA receptor. Moreover, the EC50 (commonly the concentration at which the effect is half-maximal) in assay [8] was 16 µM; in assay [9] (cho), above 1000 µM.
Consider `N[C@H](C[C@H]1CC(C(=O)O)=NO1)C(=O)O`, for which the IC50 in [4] and in assay [6] was above 100 µM each time. The inhibition constant Ki at Glutamate NMDA receptor came to 0.1 µM.
For the molecule `NC(CC1CC(C(=O)O)=NO1)C(=O)O` (racemic; form 2), the IC50 in assay [5] came out at 30.5 µM. Besides, on Glutamate NMDA receptor, the Ki amounted to 0.96 µM.
`N[C@@]1(C(=O)O)C[C@@H]2ON=C(C(=O)O)[C@@H]2C1`: the EC50 result in assay [10] is given as “Not Active”. For the same molecule, the affinity on Glutamate NMDA receptor, expressed as Ki, was 47 µM.
As for `NC1(C(=O)O)CC2ON=C(C(=O)O)C2C1` (racemic; form 1), the Ki in assay [1] was 94 µM; in assay [3], above 1000 µM; on Glutamate NMDA receptor, 0.37 µM. Further, the values for the IC50 in [4], in [5] and in [6] were above 100 µM, 14 µM and above 100 µM, respectively. For the same molecule, the EC50 in [9] was above 1000 µM.
For `N[C@@]1(C(=O)O)C[C@@H]2C(C(=O)O)=NO[C@@H]2C1`, the Ki is above 1000 µM in assay [1], above 1000 µM in [2], above 1000 µM in assay [3] and 0.233 µM at Glutamate NMDA receptor. Also, the IC50 in assay [4] and in assay [6] was above 100 µM in each case. In addition, the EC50 in [7], in [8] and in assay [9] was above 1000 µM each time.
With `N[C@H](C[C@@H]1CC(C(=O)O)=NO1)C(=O)O`, the concentration for half-maximal inhibition (IC50) in assay [4] and in assay [6] was above 100 µM in each case. For the same molecule, the inhibition constant Ki at Glutamate NMDA receptor was 0.51 µM.
In the case of `N[C@@H](C[C@@H]1CC(C(=O)O)=NO1)C(=O)O`, the half-maximal inhibitory concentration (IC50) in assay [4] and in [6] was above 100 µM in each case. The same molecule yielded a Ki at Glutamate NMDA receptor of 1.9 µM.
On to `N[C@@H](C[C@H]1CC(C(=O)O)=NO1)C(=O)O`, for which the half-maximal inhibitory concentration (IC50) in assay [4] and in assay [6] was above 100 µM each time.
Regarding `N[C@]1(C(=O)O)C[C@@H]2ON=C(C(=O)O)[C@@H]2C1`, the Ki in [1] and in [2] was above 1000 µM in each case. Moreover, the concentration giving a half-maximal response (EC50) in assay [7] and in assay [8] was above 1000 µM throughout.
Take `N[C@]1(C(=O)O)C[C@@H]2C(C(=O)O)=NO[C@@H]2C1`: the inhibition constant Ki in [1] was 33 µM; in assay [3], above 1000 µM; in assay [11], “weak”. Further, the 50% effective concentration (EC50) was 9.1 µM in assay [8] and above 1000 µM in assay [9].
